Experimental data reported in ChEMBL document CHEMBL1140994, “Ranking the selectivity of PubChem screening hits by activity-based protein profiling: MMP13 as a case study” (Bioorg Med Chem, 2009).
pIC50: −log10 of the molar value. Activity calls are given as the source filed them. No cut-off for these calls is given here.

Columns and labels:
Collagenase 3 = Collagenase 3 (Homo sapiens, UniProt P45452); test: Inhibition of human recombinant MMP13 by fluorogenic substrate assay
[1] = target: 72 kDa type IV collagenase (Homo sapiens) (UniProt P08253); test: Inhibition of human recombinant MMP2 at 200 uM by HxBPyne probe-based competitive activity based protein profiling assay in presence of 5 uM HxBpane competitor
Sequence of 72 kDa type IV collagenase (Homo sapiens) (P08253 110-660 limits assumed): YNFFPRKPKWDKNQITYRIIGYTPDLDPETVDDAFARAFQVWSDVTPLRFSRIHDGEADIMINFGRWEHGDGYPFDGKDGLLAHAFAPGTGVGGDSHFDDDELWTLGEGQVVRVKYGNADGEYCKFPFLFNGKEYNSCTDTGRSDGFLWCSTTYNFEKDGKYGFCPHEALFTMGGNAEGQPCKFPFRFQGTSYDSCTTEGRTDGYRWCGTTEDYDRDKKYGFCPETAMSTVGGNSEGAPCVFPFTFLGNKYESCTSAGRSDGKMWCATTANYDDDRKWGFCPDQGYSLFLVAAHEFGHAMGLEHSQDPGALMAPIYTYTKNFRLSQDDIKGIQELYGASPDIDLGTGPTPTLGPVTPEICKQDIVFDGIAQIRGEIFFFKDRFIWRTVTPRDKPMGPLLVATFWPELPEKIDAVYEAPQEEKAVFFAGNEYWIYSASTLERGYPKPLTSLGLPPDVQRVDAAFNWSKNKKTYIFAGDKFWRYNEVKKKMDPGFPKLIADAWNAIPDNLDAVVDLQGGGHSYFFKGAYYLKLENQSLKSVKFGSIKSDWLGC
Method in brief: (§1)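 Recombinant enzyme at 0.5 μM final in mouse liver soluble proteome (1 mg protein/mL in PBS). HxBPyne probe cocktail 0.5 μM total final, with inhibitor 200 μM or DMSO. Preincubated 30 min on ice, then UV 365 nm for 1 h on ice. Rhodamine-azide click chemistry, 1 h RT in dark. SDS-PAGE with in-gel fluorescence; band intensity given as % of DMSO control.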

[2] = target: T1, Stromelysin-3 (Homo sapiens) (UniProt P24347); test: Inhibition of human recombinant MMP11 at 200 uM by HxBPyne probe-based competitive activity based protein profiling assay in presence of 5 uM HxBpane competitor; method in brief: as §1
T1 sequence (whole entry): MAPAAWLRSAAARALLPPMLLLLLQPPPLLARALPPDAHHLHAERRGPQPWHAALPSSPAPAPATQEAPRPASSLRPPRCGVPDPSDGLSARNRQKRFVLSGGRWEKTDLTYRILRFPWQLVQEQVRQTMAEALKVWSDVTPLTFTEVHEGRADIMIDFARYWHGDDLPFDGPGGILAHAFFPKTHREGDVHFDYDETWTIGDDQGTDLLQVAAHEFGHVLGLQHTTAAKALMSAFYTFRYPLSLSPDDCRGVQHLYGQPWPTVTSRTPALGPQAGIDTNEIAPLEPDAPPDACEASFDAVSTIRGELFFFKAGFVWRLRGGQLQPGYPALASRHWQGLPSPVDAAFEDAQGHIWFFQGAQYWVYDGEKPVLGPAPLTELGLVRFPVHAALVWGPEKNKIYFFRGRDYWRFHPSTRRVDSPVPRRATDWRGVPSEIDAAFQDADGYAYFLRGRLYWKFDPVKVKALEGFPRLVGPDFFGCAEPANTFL

[3] = target: Matrix metalloproteinase-16 (Homo sapiens) (UniProt P51512); test: Inhibition of human recombinant MMP16 at 200 uM by HxBPyne probe-based competitive activity based protein profiling assay in presence of 5 uM HxBpane competitor; method in brief: as §1
Sequence of Matrix metalloproteinase-16 (Homo sapiens) (P51512 whole entry): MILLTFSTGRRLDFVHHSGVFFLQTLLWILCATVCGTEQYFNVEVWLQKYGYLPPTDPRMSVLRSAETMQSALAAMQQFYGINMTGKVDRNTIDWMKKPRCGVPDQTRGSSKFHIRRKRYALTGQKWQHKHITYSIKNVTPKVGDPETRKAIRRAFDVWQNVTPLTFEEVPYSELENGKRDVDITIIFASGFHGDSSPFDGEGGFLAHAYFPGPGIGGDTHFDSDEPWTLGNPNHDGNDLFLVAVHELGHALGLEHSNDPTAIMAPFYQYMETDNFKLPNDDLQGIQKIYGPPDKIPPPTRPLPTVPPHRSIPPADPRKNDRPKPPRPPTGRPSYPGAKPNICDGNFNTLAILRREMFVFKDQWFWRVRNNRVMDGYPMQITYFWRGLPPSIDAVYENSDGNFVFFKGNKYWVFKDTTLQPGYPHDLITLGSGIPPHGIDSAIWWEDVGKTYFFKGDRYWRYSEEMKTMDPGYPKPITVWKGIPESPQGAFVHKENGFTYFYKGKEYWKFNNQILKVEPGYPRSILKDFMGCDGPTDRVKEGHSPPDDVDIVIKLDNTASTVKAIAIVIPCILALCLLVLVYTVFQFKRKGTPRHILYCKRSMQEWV

[4] = target: Matrix metalloproteinase-24 (Homo sapiens) (UniProt Q9Y5R2); test: Inhibition of human recombinant MMP24 at 200 uM by HxBPyne probe-based competitive activity based protein profiling assay in presence of 5 uM HxBpane competitor; method in brief: as §1
Sequence of Matrix metalloproteinase-24 (Homo sapiens) (Q9Y5R2 whole entry): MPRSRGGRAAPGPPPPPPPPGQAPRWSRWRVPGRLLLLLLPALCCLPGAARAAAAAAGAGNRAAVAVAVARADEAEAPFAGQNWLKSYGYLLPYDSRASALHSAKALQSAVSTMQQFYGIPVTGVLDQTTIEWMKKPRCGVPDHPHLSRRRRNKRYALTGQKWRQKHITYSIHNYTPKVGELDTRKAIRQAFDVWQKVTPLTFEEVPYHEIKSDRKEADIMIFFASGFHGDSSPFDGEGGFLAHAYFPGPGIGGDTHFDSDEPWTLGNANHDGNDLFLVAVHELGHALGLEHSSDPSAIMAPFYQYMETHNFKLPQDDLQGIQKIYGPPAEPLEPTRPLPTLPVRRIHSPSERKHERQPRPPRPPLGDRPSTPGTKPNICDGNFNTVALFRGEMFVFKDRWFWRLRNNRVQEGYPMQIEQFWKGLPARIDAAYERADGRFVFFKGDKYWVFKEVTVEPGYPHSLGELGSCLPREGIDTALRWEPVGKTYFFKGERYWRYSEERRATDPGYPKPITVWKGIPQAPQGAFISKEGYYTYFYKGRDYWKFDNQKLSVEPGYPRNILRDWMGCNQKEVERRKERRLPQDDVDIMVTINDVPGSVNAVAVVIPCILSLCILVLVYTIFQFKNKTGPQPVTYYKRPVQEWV

[5] = target: T2, A disintegrin and metalloproteinase with thrombospondin motifs 5 (Homo sapiens) (UniProt Q9UNA0); test: Inhibition of human recombinant ADAMTS5 at 200 uM by HxBPyne probe-based competitive activity based protein profiling assay in presence of 5 uM HxBpane competitor; method in brief: as §1
T2 sequence (whole entry): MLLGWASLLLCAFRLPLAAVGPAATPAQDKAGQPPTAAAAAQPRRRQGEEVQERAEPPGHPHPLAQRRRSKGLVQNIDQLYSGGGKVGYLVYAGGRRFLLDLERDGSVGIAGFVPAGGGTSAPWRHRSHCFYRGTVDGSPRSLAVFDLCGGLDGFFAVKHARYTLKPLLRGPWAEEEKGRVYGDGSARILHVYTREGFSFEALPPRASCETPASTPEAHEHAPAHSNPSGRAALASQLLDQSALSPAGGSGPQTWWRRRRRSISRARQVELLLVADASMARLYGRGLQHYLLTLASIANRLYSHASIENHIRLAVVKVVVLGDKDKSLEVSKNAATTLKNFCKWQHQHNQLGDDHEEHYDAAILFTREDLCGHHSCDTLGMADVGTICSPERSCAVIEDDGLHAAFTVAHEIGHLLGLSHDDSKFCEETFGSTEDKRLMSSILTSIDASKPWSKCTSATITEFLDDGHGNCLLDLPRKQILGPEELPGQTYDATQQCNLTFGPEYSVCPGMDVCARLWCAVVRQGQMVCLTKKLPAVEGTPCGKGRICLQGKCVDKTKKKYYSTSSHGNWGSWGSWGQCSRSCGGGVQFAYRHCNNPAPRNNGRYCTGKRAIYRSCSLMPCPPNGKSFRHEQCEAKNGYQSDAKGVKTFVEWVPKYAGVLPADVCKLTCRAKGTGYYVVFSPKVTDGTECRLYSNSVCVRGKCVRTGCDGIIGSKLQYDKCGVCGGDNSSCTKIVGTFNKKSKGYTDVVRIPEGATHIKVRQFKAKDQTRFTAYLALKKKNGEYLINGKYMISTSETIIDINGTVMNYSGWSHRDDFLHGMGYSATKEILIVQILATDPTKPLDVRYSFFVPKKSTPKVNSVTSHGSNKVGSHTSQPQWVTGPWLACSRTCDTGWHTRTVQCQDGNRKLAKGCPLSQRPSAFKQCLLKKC

Neutrophil collagenase = Neutrophil collagenase (Homo sapiens, UniProt P22894); test: Inhibition of human recombinant MMP8 by fluorogenic substrate assay
Sequence of Neutrophil collagenase (P22894 whole entry): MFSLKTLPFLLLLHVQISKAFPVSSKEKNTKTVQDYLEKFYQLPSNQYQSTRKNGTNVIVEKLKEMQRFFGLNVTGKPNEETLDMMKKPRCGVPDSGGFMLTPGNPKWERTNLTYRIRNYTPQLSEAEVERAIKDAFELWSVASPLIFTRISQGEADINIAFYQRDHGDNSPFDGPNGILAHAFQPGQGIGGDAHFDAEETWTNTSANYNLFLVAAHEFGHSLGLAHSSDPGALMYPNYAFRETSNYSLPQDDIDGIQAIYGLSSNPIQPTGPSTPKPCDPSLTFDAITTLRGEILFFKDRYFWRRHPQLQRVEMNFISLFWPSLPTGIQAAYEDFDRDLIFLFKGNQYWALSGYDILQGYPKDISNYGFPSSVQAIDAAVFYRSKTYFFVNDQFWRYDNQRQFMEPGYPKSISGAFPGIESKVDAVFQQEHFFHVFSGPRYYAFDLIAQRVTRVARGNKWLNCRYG
Method in brief: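 Enzyme (MMP8 6 nM, MMP9 2 nM, MMP13 1.5 nM final) preincubated with inhibitor 30 min in 50 mM HEPES pH 7.5, 10 mM CaCl2, 0.05% Brij-35, at RT. Mca-PLGL-Dpa-AR-NH2 added at 5 μM; fluorescence (ex 328/em 393 nm) read each minute for 10 min. Initial rates by linear least squares; IC50 from variable-slope sigmoidal fit. Triplicate; mean with 95% CI.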

[6] = target: Disintegrin and metalloproteinase domain-containing protein 17 (Homo sapiens) (UniProt P78536); test: Inhibition of human recombinant ADAM17 at 200 uM by HxBPyne probe-based competitive activity based protein profiling assay in presence of 5 uM HxBpane competitor; method in brief: as §1
Sequence of Disintegrin and metalloproteinase domain-containing protein 17 (Homo sapiens) (P78536 whole entry, the tested form may be a part): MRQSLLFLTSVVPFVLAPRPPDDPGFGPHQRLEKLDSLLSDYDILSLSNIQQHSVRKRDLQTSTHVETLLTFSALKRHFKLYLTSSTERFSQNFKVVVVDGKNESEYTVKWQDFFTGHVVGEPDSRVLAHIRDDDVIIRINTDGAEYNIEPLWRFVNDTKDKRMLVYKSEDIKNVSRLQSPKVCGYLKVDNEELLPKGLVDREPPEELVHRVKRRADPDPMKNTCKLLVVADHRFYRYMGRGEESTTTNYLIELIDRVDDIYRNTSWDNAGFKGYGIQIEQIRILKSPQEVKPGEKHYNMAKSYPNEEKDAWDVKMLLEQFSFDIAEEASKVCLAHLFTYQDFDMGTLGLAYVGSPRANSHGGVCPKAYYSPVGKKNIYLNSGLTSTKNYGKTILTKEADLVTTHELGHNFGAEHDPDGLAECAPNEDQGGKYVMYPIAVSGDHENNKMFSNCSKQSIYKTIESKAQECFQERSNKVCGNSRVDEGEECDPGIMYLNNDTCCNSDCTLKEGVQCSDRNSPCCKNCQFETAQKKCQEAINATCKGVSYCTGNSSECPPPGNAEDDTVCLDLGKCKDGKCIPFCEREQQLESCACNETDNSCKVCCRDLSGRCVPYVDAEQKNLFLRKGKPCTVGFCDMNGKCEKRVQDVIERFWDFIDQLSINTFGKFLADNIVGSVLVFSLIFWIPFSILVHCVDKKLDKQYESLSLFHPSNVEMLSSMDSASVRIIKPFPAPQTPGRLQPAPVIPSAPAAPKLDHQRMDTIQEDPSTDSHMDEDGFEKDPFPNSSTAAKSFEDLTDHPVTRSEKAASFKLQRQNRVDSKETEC

[7] = target: A disintegrin and metalloproteinase with thrombospondin motifs 1 (Homo sapiens) (UniProt Q9UHI8); test: Inhibition of human recombinant ADAMTS1 at 200 uM by HxBPyne probe-based competitive activity based protein profiling assay in presence of 5 uM HxBpane competitor; method in brief: as §1
Sequence of A disintegrin and metalloproteinase with thrombospondin motifs 1 (Homo sapiens) (Q9UHI8 whole entry): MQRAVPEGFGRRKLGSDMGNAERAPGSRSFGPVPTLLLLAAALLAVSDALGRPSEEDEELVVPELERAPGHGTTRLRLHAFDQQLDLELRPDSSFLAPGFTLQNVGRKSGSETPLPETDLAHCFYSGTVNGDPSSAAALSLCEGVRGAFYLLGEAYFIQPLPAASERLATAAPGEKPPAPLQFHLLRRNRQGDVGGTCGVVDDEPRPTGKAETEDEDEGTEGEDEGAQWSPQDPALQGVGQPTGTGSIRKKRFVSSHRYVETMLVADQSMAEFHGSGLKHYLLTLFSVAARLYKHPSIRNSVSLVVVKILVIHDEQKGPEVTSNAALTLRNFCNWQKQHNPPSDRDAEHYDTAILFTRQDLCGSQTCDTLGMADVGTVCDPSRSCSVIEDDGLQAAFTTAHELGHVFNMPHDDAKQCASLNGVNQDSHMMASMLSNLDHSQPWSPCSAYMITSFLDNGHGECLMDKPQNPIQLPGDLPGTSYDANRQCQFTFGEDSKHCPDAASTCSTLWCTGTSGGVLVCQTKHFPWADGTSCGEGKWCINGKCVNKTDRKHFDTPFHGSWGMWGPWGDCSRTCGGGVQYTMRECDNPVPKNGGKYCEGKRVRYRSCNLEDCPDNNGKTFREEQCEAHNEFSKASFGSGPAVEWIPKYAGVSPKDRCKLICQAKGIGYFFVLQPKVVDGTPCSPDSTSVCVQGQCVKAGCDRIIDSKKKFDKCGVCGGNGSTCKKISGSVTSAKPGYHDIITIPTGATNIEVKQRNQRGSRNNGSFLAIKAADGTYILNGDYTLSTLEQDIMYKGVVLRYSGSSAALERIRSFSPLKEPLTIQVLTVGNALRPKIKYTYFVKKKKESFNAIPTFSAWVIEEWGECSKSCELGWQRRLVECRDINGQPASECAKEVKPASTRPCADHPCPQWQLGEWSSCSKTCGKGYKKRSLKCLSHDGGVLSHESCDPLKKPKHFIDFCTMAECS

[8] = target: Methionine aminopeptidase 2 (Homo sapiens) (UniProt P50579); test: Inhibition of human recombinant METAP2 at 200 uM by HxBPyne probe-based competitive activity based protein profiling assay in presence of 200 uM HxBpane competitor
Sequence of Methionine aminopeptidase 2 (Homo sapiens) (P50579 2-478 limits assumed): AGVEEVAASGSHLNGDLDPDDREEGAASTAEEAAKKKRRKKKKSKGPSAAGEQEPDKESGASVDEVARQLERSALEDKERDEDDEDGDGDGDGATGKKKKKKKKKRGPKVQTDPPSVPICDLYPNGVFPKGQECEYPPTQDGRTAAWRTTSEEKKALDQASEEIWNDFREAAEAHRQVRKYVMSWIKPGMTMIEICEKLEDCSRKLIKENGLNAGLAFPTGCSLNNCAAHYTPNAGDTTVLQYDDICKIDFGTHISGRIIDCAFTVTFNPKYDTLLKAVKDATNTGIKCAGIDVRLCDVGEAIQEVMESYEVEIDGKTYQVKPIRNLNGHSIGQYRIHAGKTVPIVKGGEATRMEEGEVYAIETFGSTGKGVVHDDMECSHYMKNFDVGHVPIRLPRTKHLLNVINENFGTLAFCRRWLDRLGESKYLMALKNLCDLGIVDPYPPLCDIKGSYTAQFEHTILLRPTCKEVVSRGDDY
Method in brief: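 Metalloprotease at 1.6 μM final in PBS, without liver proteome. HxBPyne probe cocktail 20 μM final, with inhibitor 200 μM or DMSO. Preincubated 30 min on ice, then irradiated 365 nm for 1 h on ice. Rhodamine-azide click chemistry, then SDS-PAGE and in-gel fluorescence scanning. Integrated band intensity expressed as % of DMSO control.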

[9] = target: Neprilysin (Homo sapiens) (UniProt P08473); test: Inhibition of human recombinant neprilysin at 200 uM by HxBP-Rh probe-based competitive activity based protein profiling assay in presence of 200 uM HxBP-alkyne
Method in brief: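 Enzyme 0.5 μM final, in PBS (ADAMTS4, neprilysin) or in 1 mg/mL mouse liver soluble proteome (MMP9). HxBP-Rh probe 0.5 μM final with 200 μM inhibitor or DMSO. Preincubated 30 min on ice, UV 365 nm 1 h on ice. Deglycosylated with PNGase F, then SDS-PAGE with fluorescence scanning. Activity given relative to DMSO control.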

pIC50 (Collagenase 3) | Activity [1] | Activity [2] | Activity [3] | Activity [4] | Activity [5] | pIC50 (Neutrophil collagenase) | Activity [6] | Activity [7] | Activity [8] | Activity [9] | Structure (SMILES)
5.80 | inactive | inactive | inactive | inactive | inactive | < 4.00 | inactive | inactive | inactive | inactive | COc1ccc(CSc2nc(C)cc(O)n2)cc1
6.04 | inactive | inactive | inactive | inactive | inactive | < 4.00 | inactive | inactive | inactive | inactive | Oc1nc(SCc2ccc(Cl)cc2)nc2c1CCC2
